Measurements reported in ChEMBL document CHEMBL5724801, “EUbOPEN Chemogenomics Library - Multiplex” (2024).
“And” between values parts separate entries of the source, which are not always exact repeats. Identical values can stand only once.

Tested on: Fibroblast
Test: Multiplex assay against human fibroblast
Format: toxicity, cell-based
Outline: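 Values for tubulin, mitochondrial-mass and membrane-permeability phenotypes are per cents of cells with healthy nuclei. These cells were identified by CellPathfinder machine-learning gating of live cells that had been stained at seeding with Hoechst33342, BioTracker Green Microtubule Cytoskeleton Dye, MitoTracker Red and Annexin V Alexa Fluor 680 and imaged on a CQ1 microscope at 37°C and 5% CO2 after compound addition. The gating first set Hoechst high-intensity objects apart from normal cells, then split normal cells into healthy, pyknosed or fragmented nuclei, and pyknosed cells into mitotic or apoptotic.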

[1] = 12 h, 1 µM, compound concentration 1 uM
[2] = 12 h, 10 µM, compound concentration 10 uM
[3] = 24 h, 1 µM, compound concentration 1 uM
[4] = 24 h, 10 µM, compound concentration 10 uM
[5] = 48 h, 1 µM, compound concentration 1 uM
[6] = 48 h, 10 µM, compound concentration 10 uM

`Cc1cccc(NC(=O)CN2CCC(c3ccccn3)CC2)c1.Cl.Cl` was tested, and the “Population Apoptotic (%)” value [1] was 47% and 33%, the “Population Fragmented Nuclei (%)” value [1] was 16% and 25% and the “Population Healthy Nuclei (%)” value [1] was 70% and 55%. The “Population Hoechst High Intensity Objects (%)” value [1] was 4% and 6%, the “Population Membrane Permeable-Phenotype (%)” value [1] was 0% and 2% and the “Population Mitochondria Different-Phenotype (%)” value [1] was 6% and 5%. The “Population Mitotic Cells (%)” value [1] was 52% and 66%, the “Population Normal (%)” value [1] was 95% and 93% and the “Population Pyknosed Nuclei (%)” value [1] was 12% and 19%. For the same compound, the “Population Tubulin-Different-Phenotype (%)” value [1] was 34% and 35%, the “Total Cell Count” value [1] was 140 and 232 and the “Population Apoptotic (%)” value [2] was 59% and 34%. The “Population Healthy Nuclei (%)” value [2] was 78% and 30%, the “Population Hoechst High Intensity Objects (%)” value [2] was 10% and 2% and the “Population Membrane Permeable-Phenotype (%)” value [2] was 1% and 6%. The “Population Mitochondria Different-Phenotype (%)” value [2] was 7% and 10%, the “Population Mitotic Cells (%)” value [2] was 40% and 65% and the “Population Normal (%)” value [2] was 89% and 98%. For the same compound, the “Population Pyknosed Nuclei (%)” value [2] was 13% and 23%, the “Population Tubulin-Different-Phenotype (%)” value [2] was 36% and 56% and the “Total Cell Count” value [2] was 229 and 100. The “Population Apoptotic (%)” value [3] was 50% and 40%, the “Population Fragmented Nuclei (%)” value [3] was 18% and 26% and the “Population Healthy Nuclei (%)” value [3] was 70% and 53%. The “Population Hoechst High Intensity Objects (%)” value [3] was 2% and 4%, the “Population Membrane Permeable-Phenotype (%)” value [3] was 0% and 4% and the “Population Mitochondria Different-Phenotype (%)” value [3] was 8% and 6%. For the same compound, the “Population Mitotic Cells (%)” value [3] was 50% and 59%, the “Population Normal (%)” value [3] was 97% and 95% and the “Population Pyknosed Nuclei (%)” value [3] was 10% and 19%. The “Population Tubulin-Different-Phenotype (%)” value [3] was 25% and 30%, the “Total Cell Count” value [3] was 134 and 239 and the “Population Apoptotic (%)” value [4] was 64% and 42%. For the same compound, the “Population Healthy Nuclei (%)” value [4] was 81% and 34%, the “Population Hoechst High Intensity Objects (%)” value [4] was 7% and 0% and the “Population Membrane Permeable-Phenotype (%)” value [4] was 0% and 11%. For the same compound, the “Population Mitochondria Different-Phenotype (%)” value [4] was 11%, the “Population Mitotic Cells (%)” value [4] was 35% and 57% and the “Population Normal (%)” value [4] was 92% and 100%. For the same compound, the “Population Tubulin-Different-Phenotype (%)” value [4] was 38% and 50%, the “Total Cell Count” value [4] was 217 and 105 and the “Population Apoptotic (%)” value [5] was 80% and 60%. For the same compound, the “Population Fragmented Nuclei (%)” value [5] was 25% and 31%, the “Population Healthy Nuclei (%)” value [5] was 63% and 55% and the “Population Hoechst High Intensity Objects (%)” value [5] was 3%. For the same compound, the “Population Membrane Permeable-Phenotype (%)” value [5] was 1% and 4%, the “Population Mitochondria Different-Phenotype (%)” value [5] was 3% and the “Population Mitotic Cells (%)” value [5] was 20% and 39%. The “Population Normal (%)” value [5] was 96%, the “Population Pyknosed Nuclei (%)” value [5] was 11% and 12% and the “Population Tubulin-Different-Phenotype (%)” value [5] was 28% and 35%. The “Total Cell Count” value [5] was 138 and 229, the “Population Apoptotic (%)” value [6] was 76% and 28% and the “Population Healthy Nuclei (%)” value [6] was 75% and 39%. For the same compound, the “Population Hoechst High Intensity Objects (%)” value [6] was 7% and 1%, the “Population Membrane Permeable-Phenotype (%)” value [6] was 2% and the “Population Normal (%)” value [6] was 92% and 98%. The “Population Pyknosed Nuclei (%)” value [6] was 7% and 6%, the “Population Tubulin-Different-Phenotype (%)” value [6] was 44% and 61% and the “Total Cell Count” value [6] was 238 and 109.
